From ChEMBL document CHEMBL3259656, “Discovery of AZD3199, An Inhaled Ultralong Acting β2 Receptor Agonist with Rapid Onset of Action” (ACS Med Chem Lett, 2014) come the findings set out here.

Active and inactive are the calls of the source. The calls are words filed in the database; no cut-off is given here. Some results are limits rather than exact numbers.

The EC50 is the concentration giving half of the maximal effect. The term hepatocyte CLint denotes the rate of metabolic loss divided by the concentration. A lower hepatocyte CLint goes with slow turnover. As usually defined, the bioavailability is dose-corrected exposure relative to a reference, in per cent. A higher bioavailability goes with good availability.

In series [1] the target is Beta-2 adrenergic receptor (Homo sapiens, UniProt P07550). Briefly: Agonist activity at human beta-2 adrenergic receptor expressed in human H292 cells assessed as accumulation of intracellular cAMP after 1 hr by AlphaScreen assay. The format is functional, cell-based.
Beta-2 adrenergic receptor, sequence (P07550 whole entry): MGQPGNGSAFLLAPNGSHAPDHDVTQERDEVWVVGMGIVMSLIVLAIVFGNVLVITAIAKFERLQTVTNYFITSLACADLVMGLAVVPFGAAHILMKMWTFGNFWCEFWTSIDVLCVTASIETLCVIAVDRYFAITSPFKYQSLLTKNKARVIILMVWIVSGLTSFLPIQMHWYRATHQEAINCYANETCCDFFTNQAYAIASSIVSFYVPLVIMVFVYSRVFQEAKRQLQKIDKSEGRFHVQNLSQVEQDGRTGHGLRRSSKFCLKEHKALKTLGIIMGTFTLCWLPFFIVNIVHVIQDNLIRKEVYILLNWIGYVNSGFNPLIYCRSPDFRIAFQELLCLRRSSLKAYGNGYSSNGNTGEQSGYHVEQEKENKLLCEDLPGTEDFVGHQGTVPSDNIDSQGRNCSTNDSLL
In series [2] the target is T1, D(2) dopamine receptor (Homo sapiens, UniProt P14416). Briefly: Partial agonist activity at human recombinant dopamine D2S receptor expressed in HEK cells by GTPgammaS binding assay. In kind it is functional, cell-based. The settings on record: HEK293.
T1 sequence (P14416 whole entry): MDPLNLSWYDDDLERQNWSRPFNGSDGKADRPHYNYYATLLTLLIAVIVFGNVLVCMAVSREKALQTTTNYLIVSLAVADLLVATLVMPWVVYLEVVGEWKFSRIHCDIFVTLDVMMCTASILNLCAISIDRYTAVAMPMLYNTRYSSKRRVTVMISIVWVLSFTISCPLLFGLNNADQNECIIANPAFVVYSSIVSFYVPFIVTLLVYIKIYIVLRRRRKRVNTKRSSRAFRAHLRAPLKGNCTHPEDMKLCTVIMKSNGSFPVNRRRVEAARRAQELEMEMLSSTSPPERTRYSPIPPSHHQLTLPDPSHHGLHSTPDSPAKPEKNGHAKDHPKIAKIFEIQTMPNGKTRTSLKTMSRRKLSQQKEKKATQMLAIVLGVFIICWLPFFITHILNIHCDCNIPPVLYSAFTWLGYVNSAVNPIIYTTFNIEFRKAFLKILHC
Series [3] has as its target Beta-2 adrenergic receptor (Rattus norvegicus) (UniProt P10608). The series can be described thus: Agonist activity at beta-2 adrenergic receptor in rat C6 cells assessed as cAMP accumulation. The format is functional, cell-based. For orientation: Changes in cAMP serve as a functional read-out for many G protein-coupled receptors.
Series [4] shares this target. Briefly: Intrinsic activity at beta-2 adrenergic receptor in rat C6 cells. In kind it is cell-based.
The species entered for series [5] is Oryctolagus cuniculus. Briefly: Agonist activity at rabbit recombinant beta-2 adrenergic receptor assessed as cAMP accumulation by cell-based assay.
The target of series [6] is Beta-2 adrenergic receptor (Canis lupus familiaris) (UniProt P54833). The series can be described thus: Agonist activity at dog recombinant beta-2 adrenergic receptor assessed as cAMP accumulation by cell-based assay. The format is functional.
Beta-2 adrenergic receptor (Canis lupus familiaris), sequence (P54833 whole entry, looked up): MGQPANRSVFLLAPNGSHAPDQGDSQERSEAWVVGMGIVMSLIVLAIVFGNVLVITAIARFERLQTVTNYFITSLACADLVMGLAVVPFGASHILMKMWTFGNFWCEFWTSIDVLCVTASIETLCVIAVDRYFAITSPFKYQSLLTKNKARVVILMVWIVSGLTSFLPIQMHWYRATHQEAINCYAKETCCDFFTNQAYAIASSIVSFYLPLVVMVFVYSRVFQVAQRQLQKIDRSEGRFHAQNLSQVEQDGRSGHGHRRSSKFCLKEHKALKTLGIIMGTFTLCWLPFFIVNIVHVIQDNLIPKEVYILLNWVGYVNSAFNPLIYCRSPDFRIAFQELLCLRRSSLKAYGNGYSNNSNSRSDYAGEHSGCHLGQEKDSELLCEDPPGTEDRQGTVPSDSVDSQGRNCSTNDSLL
Series [7] shares this target. Briefly: Intrinsic activity at dog recombinant beta-2 adrenergic receptor.
The target of series [8] is Beta-2 adrenergic receptor (Mus musculus) (UniProt P18762). The series can be described thus: Agonist activity at mouse recombinant beta-2 adrenergic receptor assessed as cAMP accumulation by cell-based assay. In kind it is functional.
Beta-2 adrenergic receptor (Mus musculus), sequence (P18762 whole entry, looked up): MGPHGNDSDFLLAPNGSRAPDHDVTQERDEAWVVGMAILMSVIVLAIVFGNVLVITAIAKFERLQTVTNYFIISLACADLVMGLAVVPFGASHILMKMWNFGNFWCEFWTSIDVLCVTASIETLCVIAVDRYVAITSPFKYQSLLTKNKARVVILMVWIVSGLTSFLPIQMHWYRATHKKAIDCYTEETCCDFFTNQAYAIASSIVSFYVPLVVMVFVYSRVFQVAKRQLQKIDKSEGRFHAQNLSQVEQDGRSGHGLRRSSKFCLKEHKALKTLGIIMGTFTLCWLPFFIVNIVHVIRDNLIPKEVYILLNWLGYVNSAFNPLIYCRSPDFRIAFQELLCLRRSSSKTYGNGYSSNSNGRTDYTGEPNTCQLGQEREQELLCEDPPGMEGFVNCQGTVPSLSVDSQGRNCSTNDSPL
The target is the same in series [9]. Briefly: Intrinsic activity at mouse recombinant beta-2 adrenergic receptor.
Series [10] is filed under the species Oryctolagus cuniculus. Briefly: Intrinsic activity at rabbit recombinant beta-2 adrenergic receptor.
Series [11] deals with Cavia porcellus. The series can be described thus: Bronchoprotective activity in guinea pig assessed as inhibition of histamine-induced bronchoconstriction administered intratracheally after 2 hrs. The settings on record: inhaled or nasal. In kind it is functional.
The subject of series [12] is Cavia porcellus. Briefly: Bronchoprotective activity in guinea pig assessed as inhibition of histamine-induced bronchoconstriction administered intratracheally after 2 hrs in presence of propanolol. The format is functional, organism-based. The procedure, abridged:
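In the guinea pig histamine-induced bronchoconstriction model, propranolol was given at 1 mg/kg i.v. to check that the bronchoprotection was mediated through β2 receptors.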

Series [13] in a line: Intrinsic clearance in rat measured per million cells. In kind it is ADME.
The nature of series [14]: Terminal half life in iv dosed rat. The format is ADME, organism-based. The settings on record: in vivo, read-out: beta t1/2 (converted).
Series [15] in a line: Terminal half life in iv dosed guinea pig. In kind it is ADME, organism-based, Cavia porcellus. The settings on record: in vivo, read-out: beta t1/2 (converted).
A short description of series [16]: Terminal half life in iv dosed dog. In kind it is ADME, organism-based, Canis lupus familiaris. The settings on record: in vivo, read-out: beta t1/2 (converted).
Series [17] is described as follows: Apparent volume of distribution in iv dosed rat. The settings on record: in vivo, read-out: Vz. In kind it is ADME, organism-based.
Series [18] can be described thus: Apparent volume of distribution in iv dosed guinea pig. In kind it is ADME, organism-based, Cavia porcellus. The settings on record: in vivo, read-out: Vz.
Series [19] in a line: Apparent volume of distribution in iv dosed dog. The format is ADME, organism-based, Canis lupus familiaris. The settings on record: in vivo, read-out: Vz.
Series [20] can be described thus: Oral bioavailability in rat. The settings on record: in vivo. In kind it is ADME, organism-based.
Series [21] can be described thus: Oral bioavailability in dog. In kind it is ADME, organism-based, Canis lupus familiaris. The settings on record: in vivo.
The test system of series [22] is Cavia porcellus. The series can be described thus: Bronchoprotective activity in guinea pig assessed as inhibition of histamine-induced bronchoconstriction at ED80 administered intratracheally after 24 hrs relative to control. The format is functional. The gist of the method:
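Guinea pigs received a single intratracheal dose, set from a dose–response in the same histamine-induced bronchoconstriction model. Histamine challenge was given at several times after dosing, and inhibition of bronchoconstriction was measured. Bronchoprotection at 24 h was expressed relative to control animals.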

Series [23] has as its system Cavia porcellus. Briefly: Toxicity in iv dosed guinea pig assessed as change in plasma potassium level up to 60 mins. The format is organism-based. The settings on record: in vivo, 1 h.
In series [24] the target is T2, Alpha-1D adrenergic receptor (Homo sapiens) (UniProt P25100).
T2 sequence (whole entry): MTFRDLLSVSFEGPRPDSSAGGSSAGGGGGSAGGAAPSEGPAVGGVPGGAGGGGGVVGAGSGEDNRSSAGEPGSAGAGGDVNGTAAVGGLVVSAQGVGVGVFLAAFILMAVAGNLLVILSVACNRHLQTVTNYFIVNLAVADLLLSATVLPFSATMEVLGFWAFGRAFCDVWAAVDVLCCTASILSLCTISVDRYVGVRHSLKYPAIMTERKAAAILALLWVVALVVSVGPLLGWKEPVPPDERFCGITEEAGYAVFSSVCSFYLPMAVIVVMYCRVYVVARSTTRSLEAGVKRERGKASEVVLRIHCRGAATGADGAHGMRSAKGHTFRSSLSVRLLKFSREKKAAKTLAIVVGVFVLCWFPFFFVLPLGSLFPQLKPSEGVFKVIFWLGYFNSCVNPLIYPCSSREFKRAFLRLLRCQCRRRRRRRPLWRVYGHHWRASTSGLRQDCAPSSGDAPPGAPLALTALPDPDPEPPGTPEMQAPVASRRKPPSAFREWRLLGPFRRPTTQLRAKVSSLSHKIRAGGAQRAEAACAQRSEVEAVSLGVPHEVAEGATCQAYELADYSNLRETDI
The series can be described thus: Agonist activity at human recombinant alpha-1D adrenergic receptor expressed in HEK cells assessed as intracellular calcium response. The settings on record: HEK293.

The target in series [25] is T1, D(2) dopamine receptor. The series can be described thus: Agonist activity at human recombinant dopamine D2S receptor expressed in HEK cells by GTPgammaS binding assay. The format is functional, HEK293. On the technique in general: GTPγS is a poorly hydrolysed GTP analogue; its binding reports G protein activation.
Series [26] deals with Cavia porcellus. The series can be described thus: Bronchoprotective activity in guinea pig assessed as inhibition of histamine-induced bronchoconstriction at ED80 administered intratracheally after 4 to 24 hrs relative to control. The format is functional, organism-based. The gist of the method: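 Guinea pigs received a single intratracheal dose of agonist. Histamine-induced bronchoconstriction was measured at several time points after dosing, up to 24 h. Bronchoprotection was expressed as inhibition relative to control animals.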

Series [27] has as its target Beta-2 adrenergic receptor (Cavia porcellus) (UniProt Q8K4Z4). The settings on record: Trachea.

Beta-2 adrenergic receptor (Rattus norvegicus), sequence (P10608 whole entry, looked up): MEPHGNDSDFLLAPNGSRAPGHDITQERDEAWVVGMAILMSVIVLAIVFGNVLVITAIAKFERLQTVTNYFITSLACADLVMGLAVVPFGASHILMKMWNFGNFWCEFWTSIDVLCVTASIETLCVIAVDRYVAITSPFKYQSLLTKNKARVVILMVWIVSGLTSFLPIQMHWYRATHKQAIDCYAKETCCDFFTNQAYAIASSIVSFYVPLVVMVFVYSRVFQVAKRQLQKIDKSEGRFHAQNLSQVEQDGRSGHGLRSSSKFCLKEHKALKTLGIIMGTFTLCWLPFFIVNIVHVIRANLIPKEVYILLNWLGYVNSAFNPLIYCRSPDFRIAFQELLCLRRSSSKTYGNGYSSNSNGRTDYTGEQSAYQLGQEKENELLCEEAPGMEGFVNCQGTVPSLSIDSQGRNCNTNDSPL
Beta-2 adrenergic receptor (Cavia porcellus), sequence (Q8K4Z4 whole entry, looked up): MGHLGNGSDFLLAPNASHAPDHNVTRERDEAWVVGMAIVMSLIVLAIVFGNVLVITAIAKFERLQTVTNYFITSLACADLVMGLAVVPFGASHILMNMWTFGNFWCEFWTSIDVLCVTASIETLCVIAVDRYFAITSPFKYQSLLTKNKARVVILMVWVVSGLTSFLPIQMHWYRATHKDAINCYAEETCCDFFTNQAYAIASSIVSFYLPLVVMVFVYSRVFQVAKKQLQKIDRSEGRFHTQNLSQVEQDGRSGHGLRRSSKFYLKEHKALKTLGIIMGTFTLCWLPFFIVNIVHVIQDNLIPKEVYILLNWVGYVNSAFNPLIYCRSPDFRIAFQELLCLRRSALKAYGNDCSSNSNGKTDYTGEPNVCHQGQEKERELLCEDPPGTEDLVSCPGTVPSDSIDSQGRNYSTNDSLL

Regarding `CC(C)N(C)CCCN(CCNCCc1ccc(O)c2[nH]c(=O)sc12)C(=O)CCOCCc1cccc(Cl)c1`, in series [1], the EC50 was 5.01 nM.

As to `Br.CCN(CC)CCN(CCNCCc1ccc(O)c2[nH]c(=O)sc12)C(=O)CCOCCc1cccc2ccccc12`, the outcome (on D(2) dopamine receptor [2]; in series [3]; in series [4]; in the series listed under Oryctolagus cuniculus [5]; in [6]; in series [7]) was Active. The outcome (in series [8]; in [9]; in the series filed under Oryctolagus cuniculus [10]) was Active. Further, in the series on Cavia porcellus [11], the ED80 was 0.027 mg/kg. Besides, the result (in the series on Cavia porcellus [12]; in [24]) was inactive. For the same compound, the hepatocyte CLint in [13] was 105 µL/min/1e6 cells. The half-life is 11 h in series [14], 17 h in [15] and 18 h in series [16]. The values for the Vd in series [17], in series [18] and in [19] were 23 L/kg, 22 L/kg and 17 L/kg, respectively. For the same compound, the bioavailability in series [20] and in series [21] was < 2% in each case. The “inhibition (INH)” value in the series with Cavia porcellus [22] is recorded as 58%. The Activity entry in the series with Cavia porcellus [23] is listed as “Toxic”.

For the compound `CN(C)CCN(CCNCCc1ccc(O)c2[nH]c(=O)sc12)C(=O)CCOCCc1ccccc1`, the EC50 in series [1] is 6.31 nM.

`O=C(CCOCCc1cccc(Cl)c1)N(CCNCCc1ccc(O)c2[nH]c(=O)sc12)CCN1CCCCC1`: the EC50 in [1] was 12.6 nM.

With `CN(C)CCCN(CCNCCc1ccc(O)c2[nH]c(=O)sc12)C(=O)CCOCCc1ccccc1`, the EC50 in series [1] was 15.8 nM.

In the case of `CCN(C)CCCN(CCNCCc1ccc(O)c2[nH]c(=O)sc12)C(=O)CCOCCc1cccc(Cl)c1`, in series [1], the EC50 is 10 nM.

`CN(CCCN(CCNCCc1ccc(O)c2[nH]c(=O)sc12)C(=O)CCOCCc1cccc(Cl)c1)C1CC1`: the EC50 in [1] is 7.94 nM.

In the case of `NCCCN(CCNCCc1ccc(O)c2[nH]c(=O)sc12)C(=O)CCOCCc1ccccc1`, in series [1], the EC50 was 316 nM.

For `CCN(CC)CCN(CCNCCc1ccc(O)c2[nH]c(=O)sc12)C(=O)CCOCCc1cccc(OC)c1`, the EC50 in series [1] is 7.94 nM.

Take `CCN(CC)CCN(CCNCCc1ccc(O)c2[nH]c(=O)sc12)C(=O)CCOCCc1cccc(Cl)c1`: the EC50 in [1] was 6.31 nM.

In the case of `CC(C)(C)NCC(O)c1ccc(O)c(CO)c1` (stereo unspecified) [ALBUTEROL], the Activity entry in the series on Cavia porcellus [23] was “Toxic”.

As to `O=c1[nH]c2c(O)ccc(CCNCCS(=O)(=O)CCCOCCc3ccccc3)c2s1` [SIBENADET], the EC50 at D(2) dopamine receptor [25] was 2 nM.

For `OCc1cc(C(O)CNCCCCCCOCCCCc2ccccc2)ccc1O` (stereo unspecified), the inhibition result with Cavia porcellus [26] was “Active”.

Compound `CCc1cc2c(cc1CC)CC(NC[C@H](O)c1ccc(O)c3[nH]c(=O)ccc13)C2` showed a pA50 in series [27] of 7.7.
